In ChEMBL document CHEMBL4308879, “Seco-4-methyl-DCK derivatives as potent chemosensitizers” (Bioorg Med Chem Lett, 2019):

Columns and labels:
[1] = Cytotoxicity against human A2780/TAX cells assessed as survival at 10 uM after 48 hrs by MTT assay relative to control; assay type: cell-based, A2780/Taxol; details: read-out: Survival
Method in brief: (§1)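 Survival ratio (%) determined from the surviving fraction after treatment. Reported as mean of three independent experiments.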

[2] = Cytotoxicity against HOSEC assessed as survival at 10 uM after 48 hrs by MTT assay relative to control; details: human, HOSEC cells; read-out: Survival; method in brief: as §1
[3] = Cytotoxicity against human T29 cells assessed as survival at 10 uM after 48 hrs by MTT assay relative to control; assay type: cell-based; details: read-out: Survival; method in brief: as §1
[4] = Cytotoxicity against HUVEC assessed as survival at 10 uM after 48 hrs by MTT assay relative to control; assay type: cell-based; details: human, HUVEC cells; read-out: Survival; method in brief: as §1
[5] = tested on: A2780/Taxol; test: Reversal ratio of IC50 for paclitaxel-induced cytotoxicity against human A2780/TAX cells in absence of compound to IC50 paclitaxel-induced cytotoxicity against human A2780/TAX cells in presence of compound; assay type: functional
[6] = Reversal ratio of IC50 for cisplatin-induced cytotoxicity against human A2780/CDDP cells in absence of compound to IC50 for cisplatin-induced cytotoxicity against human A2780/CDDP cells in presence of compound; assay type: functional
[7] = Reversal ratio of IC50 for vincristine-induced cytotoxicity against human KBV cells in absence of compound to IC50 for vincristine-induced cytotoxicity against human KBV cells in presence of compound; assay type: functional
[8] = Cytotoxicity against human KBV cells assessed as survival at 10 uM after 48 hrs by MTT assay relative to control; assay type: cell-based; details: read-out: Survival; method in brief: as §1
[9] = Cytotoxicity against human A2780/CDDP cells assessed as survival at 10 uM after 48 hrs by MTT assay relative to control; assay type: cell-based; details: read-out: Survival; method in brief: as §1
[10] = tested on: KB; test: Cytotoxicity against human KB cells after 48 hrs by MTT assay; assay type: functional, cell-based
[11] = Resistance ratio of IC50 for human KBV cells to IC50 for human KB cells; assay type: functional

Row | Compound | viability at 48 h, 10 µM [1] | viability at 48 h, 10 µM [2] | viability at 48 h, 10 µM [3] | viability at 48 h, 10 µM [4] | Ratio IC50 [5] | Ratio IC50 [6] | Ratio IC50 [7] | viability at 48 h, 10 µM [8] | viability at 48 h, 10 µM [9] | IC50 [10] | Ratio IC50 [11]
1 | CCOc1ccc2c(C)cc(=O)oc2c1COC(=O)c1cc(OC)c(OC)c(OC)c1 | 97.6% | 86.7% | 103% | 99.7% | 51 | – | – | – | – | – | –
2 | Cc1cc(=O)oc2c(COC(=O)c3ccc(C(C)(C)C)cc3)c(OC(C)C)ccc12 | 104% | 90.6% | 96% | 83.7% | 72 | – | – | – | – | – | –
3 | CCOc1ccc2c(C)cc(=O)oc2c1COC(=O)c1cc(OC)c(OC)cc1OC | 84.1% | 78.2% | 89.5% | 88.8% | 47 | – | – | – | – | – | –
4 | CCOc1ccc2c(C)cc(=O)oc2c1COC(=O)c1ccc(C(C)(C)C)cc1 | 95.1% | 79.8% | 87.1% | 76% | 158 | – | – | – | – | – | –
5 | CCOc1ccc2c(C)cc(=O)oc2c1COC(=O)c1ccc(Cl)c([N+](=O)[O-])c1 | 78.7% | 50.1% | 72.6% | 81% | 31 | – | – | – | – | – | –
6 | CCOc1ccc2c(C)cc(=O)oc2c1COC(=O)c1c(F)cccc1F | 101% | 78.2% | 94.6% | 86.3% | 72 | – | – | – | – | – | –
7 | CCOc1ccc2c(C)cc(=O)oc2c1COC(=O)/C=C/c1ccccc1 | 98.9% | 92.2% | 98.7% | 84.7% | 97 | – | – | – | – | – | –
8 | COc1ccc(C(=O)OCc2c(OC(C)C)ccc3c(C)cc(=O)oc23)cc1OC | 102% | 107% | 101% | 84.2% | 197 | – | – | – | – | – | –
9 | COc1cc(OC)c(C(=O)OCc2c(OC(C)C)ccc3c(C)cc(=O)oc23)cc1OC | 106% | 86.3% | 90.9% | 72.7% | 161 | – | – | – | – | – | –
10 | CCOc1ccc2c(C)cc(=O)oc2c1COC(=O)c1ccc(C)cc1 | 95.8% | 64.7% | 86.1% | 77.1% | 26 | – | – | – | – | – | –
11 | CCCc1ccc(C(=O)OCc2c(OCC)ccc3c(C)cc(=O)oc23)cc1 | 84% | 76% | 97.2% | 78.4% | 54 | – | – | – | – | – | –
12 | CCOc1ccc2c(C)cc(=O)oc2c1COC(=O)CCc1ccc(OC)cc1 | 101% | 73.5% | 91.3% | 85% | 6 | – | – | – | – | – | –
13 | Cc1cc(=O)oc2c(COC(=O)c3ccc(F)cc3)c(OC(C)C)ccc12 | 102% | 70.5% | 85.3% | 79.7% | 93 | – | – | – | – | – | –
14 | Cc1cc(=O)oc2c(CO)c(OC(C)C)ccc12 | 94.6% | 80.2% | 88.6% | 84.7% | – | – | – | – | – | – | –
15 | CCOc1ccc2c(C)cc(=O)oc2c1COC(=O)/C=C/c1ccc(Cl)cc1 | 102% | 90.7% | 106% | 101% | 14 | – | – | – | – | – | –
16 | CCOc1ccc2c(C)cc(=O)oc2c1COC(=O)c1cccc(OC)c1 | 76.5% | 68.4% | 83.4% | 79.8% | 56 | – | – | – | – | – | –
17 | CCOc1ccc2c(C)cc(=O)oc2c1COC(=O)c1cccc(N(C)C)c1 | 97% | 97.2% | 106% | 96.3% | 224 | 0.83 | 314 | 104% | 117% | – | –
18 | CCOc1ccc2c(C)cc(=O)oc2c1COC(=O)/C=C/c1ccc(OC)cc1 | 83.6% | 84.9% | 98.9% | 93.8% | 735 | 0.76 | 793 | 105% | 123% | – | –
19 | CCOc1ccc2c(C)cc(=O)oc2c1COC(=O)c1ccc(F)cc1 | 93.4% | 78.3% | 88.6% | 87.2% | 61 | – | – | – | – | – | –
20 | Cc1cc(=O)oc2c(COC(=O)c3cccc(N(C)C)c3)c(OC(C)C)ccc12 | 102% | 76% | 90.8% | 84.8% | 86 | – | – | – | – | – | –
21 | CCOc1ccc2c(C)cc(=O)oc2c1COC(=O)c1ccc(OC)c(OC)c1 | 83.1% | 72% | 86.1% | 83.4% | 101 | – | – | – | – | – | –
22 | CCCc1ccc(C(=O)OCc2c(OC(C)C)ccc3c(C)cc(=O)oc23)cc1 | 101% | 87.5% | 92.7% | 82.2% | 45 | – | – | – | – | – | –
23 | COc1cc(C(=O)OCc2c(OC(C)C)ccc3c(C)cc(=O)oc23)cc(OC)c1OC | 94.6% | 61.7% | 81.5% | 73.1% | 354 | 0.86 | 134 | 96.1% | 65.5% | – | –
24 | COc1ccc(/C=C/C(=O)OCc2c(OC(C)C)ccc3c(C)cc(=O)oc23)cc1 | 98.1% | 93.6% | 90.4% | 98.9% | 496 | 0.78 | 1257 | 108% | 131% | – | –
25 | CC[C@]1(O)C[C@H]2CN(CCc3c([nH]c4ccccc34)[C@@](C(=O)OC)(c3cc4c(cc3OC)N(C=O)[C@H]3[C@@](O)(C(=O)OC)[C@H](OC(C)=O)[C@]5(CC)C=CCN6CC[C@]43[C@@H]65)C2)C1 [VINCRISTINE] | – | – | – | – | – | – | – | – | – | 0.21 nM | 3173
26 | Cc1cc(=O)oc2c(COC(=O)/C=C/c3ccccc3)c(OC(C)C)ccc12 | 103% | 105% | 104% | 95.9% | 32 | – | – | – | – | – | –
27 | Cc1ccc(C(=O)OCc2c(OC(C)C)ccc3c(C)cc(=O)oc23)cc1 | 95.2% | 79.8% | 91.2% | 75.6% | 95 | – | – | – | – | – | –
